Experimental data taken from ChEMBL document CHEMBL1667799, “HIV-1 integrase strand-transfer inhibitors: design, synthesis and molecular modeling investigation” (Eur J Med Chem, 2011).

Legend:
[1] = tested on: Human immunodeficiency virus 1; test: Antiviral activity against HIV1 3B infected in human MT4 cells assessed as inhibition of virus-induced cytopathic effect by MTT assay; type: functional, organism-based; conditions: Human immunodeficiency virus 1, 3B
In short: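 HIV-1 IIIB stock titrated on MT-4 cells to set CCID50. MT-4 cells infected with 100–300 CCID50 in presence of five-fold serial drug dilutions. Viability read by MTT reduction to formazan, measured spectrophotometrically. EC50 is concentration giving 50% protection against viral CPE. Values are averages ± SD.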

[2] = target: Human immunodeficiency virus type 1 integrase (Human immunodeficiency virus 1) (UniProt Q7ZJM1)
[3] = Selectivity index, ratio of CC50 for human MT4 cells to EC50 for HIV13B; type: toxicity, cell-based; conditions: read-out: Ratio CC50/EC50
In short: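 Index calculated as CC50/EC50. CC50 is the concentration reducing MT-4 viability by 50%. EC50 is 50% protection against HIV-1 IIIB CPE after infection with 100–300 CCID50, across five-fold serial dilutions. Both are read by MTT assay.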

[4] = target: Human immunodeficiency virus type 1 integrase (Human immunodeficiency virus 1, UniProt Q7ZJM1); test: Inhibition of HIV-1 integrase after 1 hr by ELISA
[5] = Cytotoxicity against human MT4 cells by MTT assay; type: cell-based
In short: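 MT-4 cell viability read by MTT reduction to formazan by mitochondrial dehydrogenase, measured spectrophotometrically, across drug dilutions. CC50 is concentration reducing MT-4 viability by 50%. Values are averages ± SD.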

Chain of Human immunodeficiency virus type 1 integrase (Q7ZJM1 whole entry): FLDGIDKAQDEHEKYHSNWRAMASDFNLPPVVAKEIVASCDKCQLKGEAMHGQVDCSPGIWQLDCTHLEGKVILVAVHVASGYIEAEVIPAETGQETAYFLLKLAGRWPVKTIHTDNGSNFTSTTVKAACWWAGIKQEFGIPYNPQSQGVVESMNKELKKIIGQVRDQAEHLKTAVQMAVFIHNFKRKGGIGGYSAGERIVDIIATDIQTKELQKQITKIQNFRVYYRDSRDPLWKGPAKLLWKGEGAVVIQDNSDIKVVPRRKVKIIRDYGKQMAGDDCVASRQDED
Chain of Human immunodeficiency virus type 1 integrase (Human immunodeficiency virus 1) (Q7ZJM1 as listed by the source): as the sequence (Q7ZJM1 whole entry) above

| SMILES | EC50 [1] [µM] | C50 [2] [µM] | selectivity ratio [3] | IC50 [4] [µM] | CC50 [5] [µM] |
| --- | --- | --- | --- | --- | --- |
| COc1cc2c(C(=O)/C=C(\O)C(=O)O)cn(Cc3ccc(F)cc3)c2cc1OC | 10.5 | 0.119 | 6 | 0.547 | 65.5 |
| CCOC(=O)/C(O)=C/C(=O)c1cn(Cc2ccc(F)cc2)c2c(OC)cc(OC)cc12 | > 62.1 | 34.9 | < 1 | 18.1 | 62.1 |
| COc1cccc2c1c(C(=O)/C=C(\O)C(=O)O)cn2Cc1ccc(F)cc1 | – | 0.14 | 70 | – | – |
| Cc1nnc(C(=O)NC(C)(C)c2nc(C(=O)NCc3ccc(F)cc3)c(O)c(=O)n2C)o1 | – | – | – | – | > 18 |
| COc1cc(OC)c2c(c1)c(C(=O)/C=C(\O)C(=O)O)cn2Cc1ccc(F)cc1 | 8.51 | 0.006 | 7 | 0.251 | 58.5 |
| CCOC(=O)/C(O)=C/C(=O)c1cn(Cc2ccc(F)cc2)c2c(OC)c(OC)ccc12 | 10.4 | 17.4 | 11 | 7.41 | 119 |
| COc1ccc2c(C(=O)/C=C(\O)C(=O)O)cn(Cc3ccc(F)cc3)c2c1OC | 14.7 | 6.37 | 9 | 3.55 | 130 |
| CCOC(=O)/C(O)=C/C(=O)c1cn(Cc2ccc(F)cc2)c2c(OC)ccc(OC)c12 | – | 0.66 | – | – | – |
| CCOC(=O)/C(O)=C/C(=O)c1cn(Cc2ccc(F)cc2)c2cc(OC)cc(OC)c12 | 2.48 | 1.29 | 22 | 2.79 | 55.4 |
| COc1cc(OC)c2c(C(=O)/C=C(\O)C(=O)O)cn(Cc3ccc(F)cc3)c2c1 | 3.2 | 0.28 | 6 | 0.47 | 20.7 |
| COc1ccc2c(c(C(=O)/C=C(\O)C(=O)O)cn2Cc2ccc(F)cc2)c1OC | 1.21 | 0.047 | 104 | 1.45 | 126 |
| CCOC(=O)/C(O)=C/C(=O)c1cn(Cc2ccc(F)cc2)c2ccc(OC)c(OC)c12 | 3.96 | 0.015 | 28 | 0.9 | 111 |
| CCOC(=O)/C(O)=C/C(=O)c1cn(Cc2ccc(F)cc2)c2cc(OC)c(OC)cc12 | > 21.8 | 7.69 | < 1 | 4.4 | 21.8 |
